The text below walks through data of paper PMC9099060 (Dose-Response, 2022).

Common to all, as to assay type: biochemical
One assay addresses α-glucosidase (Saccharomyces cerevisiae, UniProt P07265). Description: In vitro inhibitory activity against α-glucosidase.
The target in assay [1] is T1, DPP-IV (Homo sapiens, UniProt P27487). The assay is described as follows: In vitro inhibitory activity against DPP-IV.
The target of assay [2] is T1, DPP-IV. Description: Inhibitory kinetics study. The procedure, abridged: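 Test compound was tested separately at 0.25 and 0.5 mg/mL, each against Gly-Pro-AMC at various concentrations (0–60 μM). Inhibition pattern was assigned from Lineweaver-Burk plots. Ki was obtained from a double-reciprocal plot of initial […] against substrate. Values are mean ± SD, n = 6.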

The target in a further assay is T2, human α-amylase (HPA) (Homo sapiens, UniProt P04746).
T2 sequence (P04746 16-511): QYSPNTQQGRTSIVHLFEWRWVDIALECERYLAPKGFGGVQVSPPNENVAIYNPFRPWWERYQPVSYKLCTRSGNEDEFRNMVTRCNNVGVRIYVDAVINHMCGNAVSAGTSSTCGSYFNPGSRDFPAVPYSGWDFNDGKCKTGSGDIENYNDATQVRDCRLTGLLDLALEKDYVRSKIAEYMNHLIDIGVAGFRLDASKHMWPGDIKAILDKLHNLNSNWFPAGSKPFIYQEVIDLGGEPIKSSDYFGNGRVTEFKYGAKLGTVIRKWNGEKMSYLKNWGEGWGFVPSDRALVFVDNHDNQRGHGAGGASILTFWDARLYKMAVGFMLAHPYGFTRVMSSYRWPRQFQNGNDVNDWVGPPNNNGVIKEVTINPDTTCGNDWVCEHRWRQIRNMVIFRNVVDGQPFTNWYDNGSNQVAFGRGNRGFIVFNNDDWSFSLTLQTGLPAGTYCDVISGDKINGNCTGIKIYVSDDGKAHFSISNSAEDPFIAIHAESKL
The assay is described as follows: In vitro inhibitory activity against α-amylase. Conditions: α-amylase IC50 (μM)±SD, starch substrate; mean ± SD, n = 6.

T1 sequence (P27487 whole entry): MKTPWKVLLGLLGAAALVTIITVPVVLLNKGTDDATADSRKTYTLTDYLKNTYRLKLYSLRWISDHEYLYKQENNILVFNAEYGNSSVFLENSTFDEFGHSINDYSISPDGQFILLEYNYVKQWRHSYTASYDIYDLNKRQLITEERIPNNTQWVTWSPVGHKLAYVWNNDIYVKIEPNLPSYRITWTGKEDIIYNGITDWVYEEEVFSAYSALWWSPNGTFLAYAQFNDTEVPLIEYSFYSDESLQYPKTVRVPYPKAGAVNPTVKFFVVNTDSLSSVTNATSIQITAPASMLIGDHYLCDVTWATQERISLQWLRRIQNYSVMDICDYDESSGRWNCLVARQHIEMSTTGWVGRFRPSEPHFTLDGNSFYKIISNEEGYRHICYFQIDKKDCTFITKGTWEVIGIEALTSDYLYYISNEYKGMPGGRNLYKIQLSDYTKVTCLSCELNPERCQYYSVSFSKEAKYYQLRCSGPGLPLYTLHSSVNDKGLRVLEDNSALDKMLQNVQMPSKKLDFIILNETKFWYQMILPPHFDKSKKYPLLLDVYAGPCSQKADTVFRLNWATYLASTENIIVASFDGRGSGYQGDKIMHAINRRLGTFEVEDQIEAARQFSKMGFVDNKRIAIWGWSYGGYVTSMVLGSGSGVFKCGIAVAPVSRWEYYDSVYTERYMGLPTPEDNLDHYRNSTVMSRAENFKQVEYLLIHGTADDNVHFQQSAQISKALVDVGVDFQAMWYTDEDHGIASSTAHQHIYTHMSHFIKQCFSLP
Chain of α-glucosidase (P07265 whole entry): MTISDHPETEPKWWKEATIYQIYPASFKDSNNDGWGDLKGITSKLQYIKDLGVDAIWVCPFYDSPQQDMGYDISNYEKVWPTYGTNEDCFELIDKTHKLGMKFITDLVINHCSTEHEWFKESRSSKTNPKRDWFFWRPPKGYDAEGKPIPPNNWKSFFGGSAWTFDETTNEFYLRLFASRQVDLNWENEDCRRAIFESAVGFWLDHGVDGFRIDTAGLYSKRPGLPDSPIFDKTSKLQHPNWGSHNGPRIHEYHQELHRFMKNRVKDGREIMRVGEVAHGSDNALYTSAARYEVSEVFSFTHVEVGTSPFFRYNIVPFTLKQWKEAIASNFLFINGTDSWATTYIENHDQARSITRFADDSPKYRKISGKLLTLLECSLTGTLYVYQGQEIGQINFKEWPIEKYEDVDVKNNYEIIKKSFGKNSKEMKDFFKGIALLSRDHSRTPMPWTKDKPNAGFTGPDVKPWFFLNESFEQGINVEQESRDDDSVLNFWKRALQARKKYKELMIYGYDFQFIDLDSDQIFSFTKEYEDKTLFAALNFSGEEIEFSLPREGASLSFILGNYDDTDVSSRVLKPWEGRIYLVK

`Oc1ccc(/C=C/c2cc(O)cc(O)c2)cc1` [Resveratrol]: the IC50 (usually the concentration needed to halve the response being measured) against α-glucosidase is 47.9 ± 5.21 µM; against DPP-IV [1], 5.638 ± 0.0016 µM. The Ki (usually the dissociation constant of the complex between target and ligand, obtained from inhibition or displacement) on DPP-IV [2] came to 15 µM.

As to `O=C1c2c(O)cc(O)cc2OC(c2ccc(O)c(O)c2)C1O` (stereo not shown) [Taxifolin], the results for the IC50 on human α-amylase (HPA), against α-glucosidase and on DPP-IV [1] were 31.3 ± 0.556 µM, 45.9 ± 3.78 µM and 6.691 ± 0.004 µM, respectively. This molecule also yielded a Ki at DPP-IV [2] of 12.3 µM.
